Compounds with a hit are over-represented: about 1.5% of the library has one in this group of screens.
TbHK1 inh: Trypanosoma brucei hexokinase 1 inhibitors, primary screen, biochemical, G6PDH-coupled NADH absorbance, MLSCN library; recombinant TbHK1, G6PDH-coupled NADH A340; inhibition, % at 10 µM; actives 0.11% (n = 220,000); AID 1430, 2008;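 active = inhibition of 50% or more in the single-dose primary screen; inactive = inhibition below 50%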
Dynein cargo inh: inhibitors of GR-EGFP nuclear translocation, primary screen, dynein cargo transport inhibitor project, imaging, high-content, 3617.4 mouse cells | z-score, hits read low | test concentration mostly 20 µM; stimulated with dexamethasone, 1 µM; hits give low values | AID 1381, 2008 | actives 0.47% (n = 220,000);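 active = plate z-score of nuclear minus cytoplasmic receptor signal below a set negative limit, without overly bright fluorescence or cell loss, cut at about -3.5 in these data, passing the limit was not always enough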;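 note: z-score of nuclear minus cytoplasmic ring GR-EGFP intensity difference per well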
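Buffer or medium: tet-free, stripped-serum medium; reagent: dexamethasone at 1.0 µM final, 30 min; incubation: 48 h induction, 1 h compound, 30 min dex at 37 °C; measured by: formaldehyde fixation, Hoechst nuclear stain, 10x automated fluorescence imaging; read-out: nuclear-to-cytoplasmic GR-EGFP distribution per well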
Rad51 HR inh: human RAD51 strand exchange inhibitors, primary screen, biochemical, fluorescence; hRad51 DNA strand exchange, fluorescence dequenching; inhibition, % at 10 µM; actives 0.085% (n = 200,000); AID 1385, 2008;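 active = inhibition above 40% at the single screening dose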
Target sequence (Q06609 whole entry, looked up): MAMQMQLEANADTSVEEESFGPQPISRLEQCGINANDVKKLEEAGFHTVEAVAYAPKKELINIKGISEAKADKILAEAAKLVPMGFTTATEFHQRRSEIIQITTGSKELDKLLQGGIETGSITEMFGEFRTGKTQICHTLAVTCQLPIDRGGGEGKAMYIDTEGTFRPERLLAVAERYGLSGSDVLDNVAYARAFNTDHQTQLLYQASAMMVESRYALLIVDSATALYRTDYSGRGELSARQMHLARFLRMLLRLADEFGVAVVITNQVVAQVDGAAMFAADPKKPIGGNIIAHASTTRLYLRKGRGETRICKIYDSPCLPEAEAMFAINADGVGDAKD
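Test system – preformed human Rad51 ssDNA filaments · Reagent – Donor/quencher-labelled 47-bp dsDNA substrate · Incubation – 37 °C 15-min filament assembly, 30-min compound preincubation, 15-min exchange · Signal – FRET fluorescence dequenching, excitation 485 nm, emission 520 nm · Read-out – percent inhibition from fluorescence, normalised to plate control and blank means · Benchmarks – plate control and blank wells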
bCat nuc transl: modulators of beta-catenin nuclear translocation, primary screen, imaging, HeLa cells, immunofluorescence, high-content | nuclear translocation activity, % at 5 µM | AID 1665, 2009 | actives 0.3% (n = 190,000);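 active = nuclear translocation activity above 50% at 5 µM, with a well cell count of 50 or more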;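 note: per-cell ratio of nuclear to cytoplasmic median beta-catenin stain intensity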
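Test system: human HeLa cells, endogenous beta-catenin. Times: 24 h compound exposure, 37°C. Measured by: beta-catenin immunofluorescence imaging with DAPI.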
MT stabilizer: microtubule stabilizers in HeLa cells, primary screen, imaging, high-content imaging. HeLa tubulin immunostaining HCS, 24 h; share of cells brighter than vehicle mean+2SD. % tubulin-high responders, % at 10 µM. actives 0.83% (n = 200,000). AID 2205, 2009;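 active = plate Z-score above 3 for both tubulin-high and condensed-nucleus cell shares, with cell loss under 80%, at 10 µM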;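 note: anti alpha tubulin signal scored within the nucleus-defined area of each cell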
Large screens that a line does not name were inactive.

COc1ccccc1-n1cnc2c(c1=O)c1nc3ccccc3nc1n2-c1ccc(C)c(C)c1	none
CC1=NN(S(=O)(=O)c2ccc(C)cc2)C(=O)c2ccccc2O1	none (no result: MT stabilizer)
O=C(/C=C/c1c(Cl)cccc1Cl)N1CCN(c2ncccn2)CC1	none
CCCCC(=O)Nc1nc2ccc(C(=O)OC)cc2s1	MT stabilizer 25
CCN1/C(=C/C=C/c2oc3ccc(-c4ccccc4)cc3[n+]2CC)Oc2ccc(-c3ccccc3)cc21	TbHK1 inh 101, bCat nuc transl inconclusive
NC(=O)c1ccc(Br)c(S(=O)(=O)N2CCCCC2)c1	none
Cc1ccc(C2c3c(-c4ccccc4O)n[nH]c3C(=O)N2Cc2ccncc2)cc1 (stereo unspecified)	MT stabilizer 27
CCOc1ccc(Cc2c(Cl)nc(SC)nc2N(C)C)cc1	MT stabilizer 22
CCCc1nc(SCC(=O)Nc2cc(Cl)ccc2OC)c2c(=O)n(C)c(=O)n(C)c2n1	none
CCC(=O)Nc1nc(=S)ss1	Rad51 HR inh 62 (no result: bCat nuc transl)
COc1cccc(N(C(=O)CS(=O)CC(=O)Nc2ccc(F)cc2)C(C(=O)NC2CCCCC2)c2cccs2)c1 (stereo unspecified)	none (no result: Rad51 HR inh)
Cc1cc2c(cc(C(=O)OCC(=O)NCc3cccs3)n2C(C)C)o1	bCat nuc transl 65, MT stabilizer 30
COc1ccc(OC)c2c1C(=O)C(Cl)=C(Cl)C2=O	Dynein cargo inh -5.4 (no result: MT stabilizer)
COc1ccc(-n2nnnc2S(=O)(=O)CC(=O)N2CCCCC2)cc1	Dynein cargo inh -3.9 (no result: bCat nuc transl)
CCOc1ccc2[nH]c(=O)c(CN(Cc3ccccc3OC)C(=O)c3ccccc3)cc2c1	MT stabilizer 24 (no result: Rad51 HR inh)
COc1ccc(S(=O)(=O)N2c3ccccc3OCC2C(C)(C)C)cc1 (stereo unspecified)	MT stabilizer 14
CC(C)(C)C(=O)Nc1nc(=S)ss1	none
CCCCCCCCCCCCCCCCn1cc[n+](C)c1	MT stabilizer 72
Cc1ccccc1Cc1c(C)nc2nc(SCC(=O)NCc3ccco3)nn2c1C	none
Cc1ccc2c(CC(=O)O)coc2c1	none
CCOc1cc(N2CCOCC2)c(OCC)cc1NS(=O)(=O)c1ccc(Cl)s1	MT stabilizer 40
O=C(Nc1ccc(C#Cc2ccccc2)cc1)C1CC1	none
Cc1nc(NC(=O)c2ccc(Cl)cc2)sc1-c1csc(Nc2cccc(F)c2)n1	MT stabilizer 40
N#Cc1cc2c(=O)n3ccccc3nc2n(CCN2CCOCC2)c1=O	none (no result: TbHK1 inh, Dynein cargo inh, Rad51 HR inh, MT stabilizer)
Cc1cccc(C)c1NC(=O)CSc1nc(-c2ccco2)cc(C(F)(F)F)n1	MT stabilizer 41
COc1ccc(N=c2ssnc2Cl)cc1	Dynein cargo inh -3.8 (no result: bCat nuc transl)
COc1ccc(/C=C2\CCOC2=O)cc1	none
O=C(CSC1=NC(=O)C(c2ccccc2)C(=O)N1)Nc1cccc(Cl)c1 (stereo unspecified)	none (no result: bCat nuc transl)
Cc1c(Nc2cc(Cl)c3nonc3c2[N+](=O)[O-])c(=O)n(-c2ccccc2)n1C	Dynein cargo inh -6 (no result: bCat nuc transl)
COc1ccccc1Nc1ncc(-c2cccs2)s1	bCat nuc transl 107
O=S(=O)(c1cc(-c2nnc(-c3ccc(Br)cc3)o2)ccc1Br)N1CCCCCC1	MT stabilizer 43
O=C1NC(=Nc2ccccc2)S/C1=C/c1cccs1	none
Cc1cccc(Cc2c(C)nc3nc(SCC(=O)NCc4ccco4)nn3c2C)c1	MT stabilizer 20
O=C(NCc1ccccc1)Nc1cccn(Cc2ccccc2)c1=O	none
CC(C)COc1ccc(-c2nn(-c3ccccc3)cc2C(=O)Nc2nccs2)cc1	none
COc1ccc(/C=C2/C(=O)OCc3cc(OC)c(OC)cc32)cc1	MT stabilizer 20
COc1ccc(S(=O)(=O)N2N=C(C)Oc3ccccc3C2=O)cc1	bCat nuc transl 80, MT stabilizer 37
CC(=O)Nc1ccc(C(=O)OCC(=O)c2cccc([N+](=O)[O-])c2)cc1	none
CCc1nc(N2CCN(C(=O)c3ccco3)CC2)c2oc3ccccc3c2n1	MT stabilizer 27
COc1ccc2c(c1)c(C(=O)N/N=C/c1ccc(Br)cc1)c(C)n2C	none (no result: MT stabilizer)
O=C(O)CCc1nc(-c2cccs2)no1	none (no result: Rad51 HR inh)
COC(=O)c1ccc(NC(=O)Cn2c(-c3nonc3N)nc3ccccc32)cc1	none
Cc1nc2cc(C(=O)N3c4ccccc4CC3C)ccc2s1 (stereo unspecified)	MT stabilizer 26
CCCSc1cc(NCCOC(C)=O)c([N+](=O)[O-])c2nonc12	none
O=C(Nc1ccccc1)Nc1ccc(C(=O)N2CCCC2)cc1	none (no result: Rad51 HR inh)
CS(=O)(=O)Nc1cccc(C2=NN(S(C)(=O)=O)C(c3ccccc3)C2)c1 (stereo unspecified)	Rad51 HR inh 43
O=C(Nc1ccc2c(c1)OCO2)C1CCN(C(=O)c2ccc(Br)cc2)CC1	Rad51 HR inh 41
Cn1cc(C2CC(c3ccccc3)=NN2C(=O)c2ccccc2)c2ccccc21 (stereo unspecified)	MT stabilizer 24
CCCn1c(SCC(=O)N2N=C3/C(=C/c4ccc(OC)cc4)CCCC3C2c2ccc(OC)cc2)n[nH]c1=O (stereo unspecified)	none
N#CC1=C(N)OC2=C(CCc3ccccc32)C1c1ccccc1Cl (stereo unspecified)	MT stabilizer 18 (no result: Rad51 HR inh)
NNC(=O)c1sccc1OCc1ccc(F)cc1	none
Cc1ccc2nc3cc([N+](=O)[O-])cc([N+](=O)[O-])c3cc2c1	Dynein cargo inh -6.3
O=C(O)CCCn1c(O)c(C=C2N=c3ccccc3=N2)sc1=S	none (no result: MT stabilizer)
O=C(C#Cc1ccccc1)c1cccc([N+](=O)[O-])c1	none
O=C(NC1CCCCC1)c1cc(F)cc2c1OCOC2	none (no result: Rad51 HR inh, MT stabilizer)
CC(=O)Nc1ccc(OCC(O)Cn2cnc3ccccc32)cc1 (stereo unspecified)	none
O=C(NC(C(=O)N/N=C/c1ccncc1)c1n[nH]c(=O)c2ccccc12)c1ccccc1 (stereo unspecified)	none (no result: MT stabilizer)
CCc1ccccc1NC(=S)/N=C(\N)Nc1nc(C)c2cc(C)ccc2n1	MT stabilizer 23
COC(=O)c1ccccc1NC(=O)Cn1c(-c2nonc2N)nc2ccccc21	MT stabilizer 19 (no result: Rad51 HR inh)
Cc1ccccc1C(=O)NC(C(=O)Nc1nc2c(s1)CCCC2)C(C)C (stereo unspecified)	none (no result: Rad51 HR inh)
COc1cccc(C2C3=C(Nc4[nH]n(-c5ccccc5)c(=O)c42)c2ccccc2C3=O)c1 (stereo unspecified)	none
COc1ccc(C2CC(c3cccs3)=NN2S(C)(=O)=O)cc1 (stereo unspecified)	none (no result: MT stabilizer)
CCc1cc2c(=O)c(-c3ccc4c(c3)OCCO4)c(C)oc2cc1OS(C)(=O)=O	MT stabilizer 11
